# Results as given in PMC8791645 (Advanced therapeutics, 2021).
# Read-outs that look alike come from different tables or passages of the source.
# Tests used:
# M9-ENL1 cells = assay: MTT cell viability assay with M9-ENL1 cells; assay type: cell-based
# [1] = Drug release from PSMA-b-PS based NPs; assay type: physicochemical; details: for release half-life from NPs: PSMA-b-PS NPs, PBS pH 7.4, 37 °C
# In short: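 Loaded NPs dialysed (6–8 kDa MWCO) against phosphate-buffered saline, pH 7.4, 37 °C. Aliquots taken at 0, 1, 2, 4, 6, 8, 24, 48 and 72 h, with sink medium replaced at 2, 8, 24 and 48 h. Each aliquot mixed with an equal volume of methanol and analysed by C18 HPLC with 210 nm detection.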
# MV411 cells = assay: alamarBlue cell viability; assay type: cell-based
# [2] = Drug loading capacity in PSMA-b-PS NPs; assay type: physicochemical; details: mg drug loaded/mg NPs × 100, PSMA-b-PS NPs
# In short: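 Test compounds in chloroform (3 mg mL−1) stirred with aqueous NPs at 1:3 drug:NP weight ratio, left uncovered overnight to evaporate solvent (acetone in some runs). Insoluble drug removed by two 4000 rpm spins, and unloaded drug by 100 000 MWCO centrifugal filtration (2000 rpm, 10 min). Quantified by C18 reversed-phase HPLC at 210 nm against methanol standards. LC = mg drug loaded/mg NPs × 100.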
# [3] = Serum stability of MCL analogs; assay type: in vitro ADME, mouse
SMILES,"CC50 (M9-ENL1 cells; M9-ENL1, 24 h, read-out: LC50 M9-ENL1) [nM]",release half-life from NPs [1] [min],"CC50 (MV411 cells; Homo sapiens, MV4-11, 24 h, read-out: LC50 MV-411) [nM]",loading capacity (LC) [2],CC50 (M9-ENL1 cells) [nM],CC50 (MV411 cells) [nM],"hydrolysis ([3]; free compound, 24 h incubation in both 50% and 100% serum)","degradation half-life in serum ([3]; free drug, 50% serum) [min]","intact compound ([3]; free drug, 50% serum, after 8 h of incubation) [%]",release rate from NPs ([1]; from 0–8 h) [h⁻¹]
"C=C1C(=O)O[C@H]2[C@H]1CCC(C)=C1CC[C@@](C)(O)[C@@H]12 [MCL, Micheliolide, reference compound]",15400 ± 1100,19.8,5600 ± 2800,≈ 14%,,,,,,
C=C1C(=O)O[C@H]2[C@H]1CCC(C)=C1[C@H](OC(=O)c3ccc(C(F)(F)F)cc3)C[C@@](C)(O)[C@@H]12 [MCL-13],,,,,1800 ± 1000,1800 ± 700,,,,
C=C1C(=O)O[C@H]2[C@H]1CCC(COC(=O)c1cc(C(F)(F)F)cc(C(F)(F)F)c1)=C1CC[C@@](C)(O)[C@@H]12 [MCL-19],,540,,,4100 ± 1100,1700 ± 900,80–90%,18,7 ± 2,5.7
